The structures appear in SMILES notation. Calls of active or inactive are those of the source. Where only a bound is given, the exact number is not on record here.

Series [1] in a line: AUC in mouse at 5 mg/kg, iv. The format is ADME, organism-based. Set-up: dose 5 mg/kg, route intravenous. Particulars: plasma. In a few lines:
(§1)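 Compound given as single iv dose to mice or rats. Plasma samples prepared by protein precipitation with acetonitrile containing 1 μg/mL internal standard (3:1 v/v). Analysed by UPLC-MS/MS on a C18 reversed-phase column at 40 °C with an acetonitrile–0.05% formic acid gradient. Half-life and AUC (h ng/mL) derived from the plasma levels.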

The test system of series [2] is PC-3. Description: Antitumor activity against human PC3 cells xenografted in sc dosed NMRI mouse assessed as tumor regression dose. It counts as functional. In a few lines: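 1e7 PC3 cells (grown in RPMI + 10% FBS) in PBS/Matrigel 1:1 injected sc into female NMRI nude mice or female NIH-RNU nude rats. Compound dosed iv three times per week. Tumour regression dose recorded. Rat effective doses were estimated from mouse xenografts using a 0.5 mouse-to-rat conversion factor.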

The test system of the next series is MDA-MB-468. Nature of the series: Cytotoxicity against human MDA-MB-468 cells. The format is functional, cell-based.
Series [3] deals with PC-3. Nature of the series: Cytotoxicity against human PC3 cells after 72 hrs by WST-1 assay. It counts as functional, cell-based. The note with it: Homo sapiens, PC-3, 72 h. In a few lines: (§2)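 Cells seeded at 3×10³/well; next day serially diluted compound added in triplicate; 72 h at 37 °C, 5% CO₂. Viable cells measured with WST-1 reagent (1 h), absorbance 450 nm minus 690 nm reference. IC50 is mean ± SD of at least two experiments run in triplicate. MCF-7 grown in DMEM, PC3 in RPMI, each with 10% serum.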

A short description of series [4]: Toxicity in iv dosed rat assessed as maximum tolerated dose. The note with it: in vivo.
The nature of series [5]: Half life in mouse at 5 mg/kg, iv. The format is ADME, organism-based. Set-up: dose 5 mg/kg, route intravenous. Particulars: in vivo. In a few lines: as §1
The next series relates to MDA-MB-231. Nature of the series: Cytotoxicity against human MDA-MB-231 cells. It counts as functional, cell-based.
The nature of series [6]: Therapeutic index, ratio of MTD in rat to ED50 for antitumor activity against human PC3 cells xenografted in rat. It counts as cell-based, PC-3. The note with it: in vivo, read-out: TI. Put shortly:
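PC3 human prostate cancer cells (1e7, grown in RPMI + 10% FBS, suspended in PBS + Matrigel) were implanted sc in female nude rats (NIHRNU-M) or nude mice (NMRI/nude), with iv dosing 3×/week. Rat MTD came from a single iv dose. Effective rat doses were estimated from mouse xenografts using a mouse-to-rat conversion factor of 0.5. Index = rat toxic dose / rat effective dose.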

In series [7] the test system is MCF7. Description: Cytotoxicity against human MCF7 cells after 72 hrs by WST-1 assay. Particulars: Homo sapiens, MCF7, 72 h. The format is functional, cell-based. In a few lines: as §2
On the technique in general: Tetrazolium dyes change colour on reduction, which living cells bring about.

Series [8] can be described thus: Half life in rat at 10 mg/kg, iv. The format is ADME, organism-based. The arrangement: dose 10 mg/kg, route intravenous. Particulars: in vivo. Put shortly:
as §1

Series [9] in a line: AUC in rat at 10 mg/kg, iv. The format is ADME, organism-based. The arrangement: dose 10 mg/kg, route intravenous. The note with it: plasma. In a few lines: as §1
In series [10] the test system is PC-3. Nature of the series: Antitumor activity against human PC3 cells xenografted in sc dosed rat assessed as tumor regression dose. The format is functional. A general note: Xenograft models place foreign cells or tissue in a host animal.
The target of series [11] is Eukaryotic translation initiation factor 2 subunit 1 (Homo sapiens) (UniProt P05198). Description: Induction of eIF2alpha phosphorylation in human MCF7 cells.
Sequence of Eukaryotic translation initiation factor 2 subunit 1 (Homo sapiens) (P05198 whole entry): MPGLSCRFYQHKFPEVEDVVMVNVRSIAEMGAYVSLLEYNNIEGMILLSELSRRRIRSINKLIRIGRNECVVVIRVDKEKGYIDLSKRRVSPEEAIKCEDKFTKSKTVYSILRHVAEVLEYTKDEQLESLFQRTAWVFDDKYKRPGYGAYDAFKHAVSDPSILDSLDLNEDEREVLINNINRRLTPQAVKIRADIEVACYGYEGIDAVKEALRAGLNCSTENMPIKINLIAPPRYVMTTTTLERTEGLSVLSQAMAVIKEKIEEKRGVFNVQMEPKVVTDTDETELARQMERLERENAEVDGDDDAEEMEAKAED
For series [12] the target is unchanged. Nature of the series: Inhibition of eIF2alpha autophosphorylation in human A2780 cells. It counts as cell-based. Put shortly: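 MCF-7 (DMEM) and A2780 (RPMI 1640) cells, together with sublines made resistant by culture in rising concentrations of the parent oxindole, were treated with compound for 4 and 24 h respectively. Lysates (20 μg protein) separated by SDS-PAGE and blotted onto nitrocellulose. Phospho-eIF2α read by western blot: milk block, primary antibody overnight at 4 °C, HRP secondary antibody.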

In series [13] the test system is MCF7. Description: Cytotoxicity against human MCF7 cells after 72 hrs at 0.5 uM by WST-1 assay. Particulars: MCF7, 72 h. It counts as functional.

What is called AUC is the area under the concentration-time curve, a measure of exposure. For orientation: IC50 means the concentration that inhibits the measured activity by half. Low values mean higher potency, high ones lower potency. One may read the MTD as the highest dose tested that stayed within the study's limit of toxicity. As usually defined, the half-life is the time needed for the level to fall by half in the phase considered. `O=C1Nc2c(ccc(F)c2F)C1(c1ccc(O)cc1)c1ccc(O)cc1` registered an AUC in [1] of 6770 ng·h/mL. Further, the Activity in the series with PC-3 [2] is 5 mg/kg. Besides, the IC50 was 20 nM with MDA-MB-468, 699 nM with PC-3 [3], above 3000 nM in the series on MDA-MB-231 and 20 nM with MCF7 [7]. For the same compound, the MTD in [4] was determined as 1 mg/kg. In series [5], this compound showed a half-life of 1.7 h. The selectivity ratio in [6] was 0.4.

`COc1ccc2c(c1C)NC(=O)C2(c1ccc(O)cc1)c1ccc(F)cc1` (racemic): the Activity in the series on PC-3 [2] is 10 mg/kg; with PC-3 [10], below 10 mg/kg. Moreover, the half-life in series [8] is 1.5 h. The 50% inhibitory concentration (IC50) with PC-3 [3] stood at 9 nM; in the series with MCF7 [7] it was 6.3 nM. Also, the MTD in [4] came to 15 mg/kg. Also, the area under the curve (AUC) in series [9] turned out to be 3950 ng·h/mL. Besides, the selectivity ratio in series [6] was 3.

For orientation: inhibition means the percentage by which the read-out fell short of the control. In the case of `COc1ccc2c(c1C)NC(=O)C2(c1ccc(O)cc1)C1CCCCCC1` (racemic), the Activity was 20 mg/kg with PC-3 [2] and 10 mg/kg in the series with PC-3 [10]. For the same compound, the half-life in series [8] is 1.5 h. Moreover, the IC50 worked out at 12 nM with PC-3 [3] and 4.7 nM with MCF7 [7]. In series [4], the MTD was found to be 70 mg/kg. The compound also yielded an exposure (AUC) in series [9] of 5760 ng·h/mL. Moreover, the induction entry in series [11] is “inactive”. For the same compound, the inhibition result in series [12] was “inactive”. Further, the selectivity ratio in [6] came to 7.

For `O=C1Nc2ccccc2C1(c1ccc(O)cc1)c1ccc(O)cc1` [OXYPHENISATINE], the concentration for half-maximal inhibition (IC50) in the series with PC-3 [3] was above 1000 nM. The compound further came in with an inhibition at 0.5 µM in the series with MCF7 [13] of 73%.

Source of the values: ChEMBL document CHEMBL1255220, “Synthesis and antitumor effect in vitro and in vivo of substituted 1,3-dihydroindole-2-ones” (J Med Chem, 2010).
